Values after ≈ are worked out from the molar mass of the structure shown. One block for each compound: values may come before it.
Key:
[1] = molecular target: T1, Trace amine-associated receptor 1 (Homo sapiens, UniProt Q96RJ0); assay: Displacement of (S)-4-(2,4-difluorophenyl-3-tritio) -4,5-dihydro-2-oxazolamine from human TAAR1 receptor expressed in HEK293 cells after 90 mins by beta counting analysis; type: cell-based
T1 sequence (Q96RJ0 whole entry): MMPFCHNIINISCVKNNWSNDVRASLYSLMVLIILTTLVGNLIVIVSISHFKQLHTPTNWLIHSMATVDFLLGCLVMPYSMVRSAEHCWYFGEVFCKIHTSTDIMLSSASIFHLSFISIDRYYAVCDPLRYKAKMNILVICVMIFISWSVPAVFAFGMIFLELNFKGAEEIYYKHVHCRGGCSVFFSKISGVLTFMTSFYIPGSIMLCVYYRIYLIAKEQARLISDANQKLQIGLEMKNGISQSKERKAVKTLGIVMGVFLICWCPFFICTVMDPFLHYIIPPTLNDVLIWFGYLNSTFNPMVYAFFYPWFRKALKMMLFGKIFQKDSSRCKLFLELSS

[2] = molecular target: Trace amine-associated receptor 1 (Mus musculus, UniProt Q923Y8); assay: Agonist activity at mouse TAAR1 receptor expressed in HEK293 cells after 30 mins; type: functional, cell-based
Sequence of Trace amine-associated receptor 1 (Mus musculus, UniProt Q923Y8) (Q923Y8 whole entry): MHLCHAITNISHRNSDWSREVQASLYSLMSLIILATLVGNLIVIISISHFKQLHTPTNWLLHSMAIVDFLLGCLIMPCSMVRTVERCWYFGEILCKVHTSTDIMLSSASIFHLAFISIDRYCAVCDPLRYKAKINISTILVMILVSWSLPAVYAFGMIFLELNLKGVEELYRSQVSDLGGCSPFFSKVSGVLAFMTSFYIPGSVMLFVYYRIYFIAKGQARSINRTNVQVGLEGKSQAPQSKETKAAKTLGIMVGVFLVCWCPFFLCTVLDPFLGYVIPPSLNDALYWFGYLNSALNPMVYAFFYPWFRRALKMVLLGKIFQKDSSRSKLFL

[3] = molecular target: Trace amine-associated receptor 1 (Rattus norvegicus, UniProt Q923Y9); assay: Agonist activity at rat TAAR1 receptor expressed in HEK293 cells after 30 mins; type: functional, cell-based
Sequence of Trace amine-associated receptor 1 (Rattus norvegicus, UniProt Q923Y9) (Q923Y9 whole entry): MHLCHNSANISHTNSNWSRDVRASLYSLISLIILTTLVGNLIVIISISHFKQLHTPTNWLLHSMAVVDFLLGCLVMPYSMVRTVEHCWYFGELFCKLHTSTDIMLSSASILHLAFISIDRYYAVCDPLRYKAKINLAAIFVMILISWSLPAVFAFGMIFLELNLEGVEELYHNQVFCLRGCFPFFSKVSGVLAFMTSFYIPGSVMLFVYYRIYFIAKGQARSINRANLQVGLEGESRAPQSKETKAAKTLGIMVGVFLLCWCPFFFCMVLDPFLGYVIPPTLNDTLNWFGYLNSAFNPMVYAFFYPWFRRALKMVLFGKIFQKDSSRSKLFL

[4] = molecular target: Trace amine-associated receptor 1 (Mus musculus) (UniProt Q923Y8); assay: Agonist activity at mouse TAAR1 receptor expressed in HEK293 cells after 30 mins relative to control; type: functional, cell-based
Sequence of Trace amine-associated receptor 1 (Mus musculus) (Q923Y8 whole entry): as the sequence (Q923Y8 whole entry) above

[5] = molecular target: Trace amine-associated receptor 1 (Rattus norvegicus) (UniProt Q923Y9); assay: Agonist activity at rat TAAR1 receptor expressed in HEK293 cells after 30 mins relative to control; type: functional, cell-based
Sequence of Trace amine-associated receptor 1 (Rattus norvegicus) (Q923Y9 whole entry): as the sequence (Q923Y9 whole entry) above

CHL = assay: Selectivity ratio of Ki for human adrenergic alpha2A receptor expressed in CHL cells to Ki for human TAAR1 receptor; type: cell-based
[6] = Thermodynamic solubility of the compound at pH 6.5; type: physicochemical; conditions: buffer, read-out: Therm_solubility
Summary of the method: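 Thermodynamic solubility determined using solid material, with the final pH being 6.5; value expressed in µg/ml.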

[7] = Lipophilicity, log D of the compound; type: physicochemical; conditions: octanol/water
Summary of the method: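 Distribution coefficient (logD) measured at pH 7.4.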

[8] = Permeability of the compound by PAMPA assay; type: ADME; conditions: read-out: permeability
[9] = Dissociation constant, pKa of the compound; type: physicochemical
Liver = assay: Intrinsic clearance in mouse liver microsomes assessed per mg protein; type: ADME, Microsome
Liver microsomes [10] = assay: Intrinsic clearance in rat liver microsomes assessed per mg protein; type: ADME, Microsome
Liver microsomes [11] = assay: Intrinsic clearance in human liver microsomes assessed per mg protein; type: ADME, Microsome
[12] = Clearance in mouse at 5 mg/kg, iv; type: ADME, organism-based; set-up: dose 5 mg/kg, route intravenous; conditions: in vivo
[13] = Clearance in rat at 4.8 mg/kg, iv; type: ADME, organism-based; set-up: dose 4.8 mg/kg, route intravenous; conditions: in vivo
[14] = Volume of distribution at steady state in mouse at 5 mg/kg, iv; type: ADME, organism-based; set-up: dose 5 mg/kg, route intravenous; conditions: in vivo, read-out: Vdss
[15] = Volume of distribution at steady state in rat at 4.8 mg/kg, iv; type: ADME, organism-based; set-up: dose 4.8 mg/kg, route intravenous; conditions: in vivo, read-out: Vdss
[16] = Ratio of drug level in brain to plasma in mouse at 5 mg/kg, iv; type: ADME, organism-based; set-up: dose 5 mg/kg, route intravenous; conditions: brain and plasma, read-out: BPR
[17] = Ratio of drug level in brain to plasma in rat at 4.8 mg/kg, iv; type: ADME, organism-based; set-up: dose 4.8 mg/kg, route intravenous; conditions: brain and plasma, read-out: BPR
[18] = Cmax in mouse at 10 mg/kg, po; type: ADME, organism-based; set-up: dose 10 mg/kg, route oral; conditions: in vivo
[19] = Cmax in rat at 3.8 mg/kg, po; type: ADME, organism-based; set-up: dose 3.8 mg/kg, route oral; conditions: in vivo
[20] = Half life in mouse at 10 mg/kg, po; type: ADME, organism-based; set-up: dose 10 mg/kg, route oral; conditions: in vivo
[21] = Half life in rat at 3.8 mg/kg, po; type: ADME, organism-based; set-up: dose 3.8 mg/kg, route oral; conditions: in vivo
[22] = Oral bioavailability in mouse at 10 mg/kg; type: ADME, organism-based; conditions: in vivo
[23] = Oral bioavailability in rat at 3.8 mg/kg; type: ADME, organism-based; conditions: in vivo
[24] = Fraction unbound in mouse plasma; type: ADME, cell-free
[25] = Fraction unbound in rat plasma; type: ADME, cell-free
Rattus norvegicus = assay: Inhibition of cocaine-induced hyperlocomotion in po dosed Wistar rat assessed as reduction in locomotor activity after 30 mins; type: functional, organism-based
Summary of the method: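 Rats were pretreated orally with several doses of test compound. Hyperlocomotion was then induced with cocaine at 20 mg/kg i.p., and the reduction in locomotor activity was recorded.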

SMILES: FC(F)(F)c1cccc(C(F)(F)F)c1Cc1ncc[nH]1
Ki [1]: 13300 nM

SMILES: Clc1cccc(Cl)c1Cc1ncc[nH]1
Ki [1]: 1390 nM
Ratio Ki (CHL): 0.7

SMILES: CC(C)N(Cc1cnc[nH]1)c1ccc(Cl)cc1
EC50 [3]: 25 nM
solubility thermodynamic [6]: 97 µg/mL (≈ 388 µM)
logD [7]: 3.3
Papp [8]: 2.7 ×10⁻⁶ cm/s
pKa [9]: 3.5
CLint (Liver): 17.5 µL/min/mg
CLint (Liver microsomes [10]): 70 µL/min/mg
CLint (Liver microsomes [11]): 18 µL/min/mg
clearance [12]: 24 mL/min/kg
clearance [13]: 40 mL/min/kg
Vd [14]: 2 L/kg
Vd [15]: 4.1 L/kg
Kp [16]: 0.6
Kp [17]: 6.6
Cmax [18]: 1740 ng/mL
Cmax [19]: 519 ng/mL
half-life [20]: 1.8 h
half-life [21]: 1 h
bioavailability [22]: 86%
bioavailability [23]: 66%
fraction unbound [24]: 0.08
fraction unbound [25]: 0.06
inhibition (Rattus norvegicus): Dose-dependent effect
Emax [4]: 26%
Emax [5]: 24%

SMILES: CC(C)N(Cc1cnc[nH]1)c1cc(Cl)cc(Cl)c1
Ki [1]: 4 nM
Ratio Ki (CHL): 37

SMILES: c1ccc2c(c1)CCCN2Cc1c[nH]cn1
Ratio Ki (CHL): 4

SMILES: COc1cccc(N(Cc2cnc[nH]2)C(C)C)c1
EC50 [2]: 72 nM
EC50 [3]: 61 nM
Emax [4]: 55%
Emax [5]: 25%

SMILES: COc1cccc(N(Cc2cnc[nH]2)C(C)C)n1
EC50 [3]: 25 nM
Emax [4]: 35%
Emax [5]: 18%

Now from value to compound, other results behind:

EC50 [2]: 10 nM
EC50 [3]: 27 nM
Emax [4]: 50%
Emax [5]: 22%
SMILES: CC(C)N(Cc1cnc[nH]1)c1cccc(Cl)c1

Ki [1]: 1640 nM
SMILES: c1ccc(CC2=NCCN2)cc1 [TOLAZOLINE]
Ratio Ki (CHL): 0.06

Ki [1]: 4250 nM
SMILES: c1ccc(NCc2ncc[nH]2)cc1
Ratio Ki (CHL): 0.2

EC50 [2]: 28 nM
EC50 [3]: 7.3 nM
Emax [4]: 45%
Emax [5]: 34%
SMILES: CC(C)N(Cc1cnc[nH]1)c1ccccc1

Ki [1]: 12 nM
SMILES: c1ccc2c(c1)CCCN2Cc1cnc[nH]1

Ki [1]: 1270 nM
SMILES: CN(Cc1ncc[nH]1)c1ccccc1
Ratio Ki (CHL): 0.2

EC50 [2]: 500 nM
EC50 [3]: 400 nM
Emax [4]: 54%
Emax [5]: 60%
SMILES: CC(C)N(Cc1ncc[nH]1)c1cccc(Cl)c1
